PvdQ acylase – blocks Pseudomonas aeruginosa PvdQ acylase activity; purified PvdQ acylase, fluorescence plate reader; inhibition, % at 10 µM; actives 0.063% (n = 340,000); in the data active means inhibition above about 30%, passing the limit was not always enough;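 further: 0% = vehicle neutral wells and 100% = reference inhibitor wells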
CAL PDZ FP-1 – inhibitors of human CAL PDZ peptide binding | purified CAL PDZ, TMR-peptide fluorescence polarization, 1 h | inhibition, % at 20 µM | actives 0.02% (n = 330,000) | AID 504414;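 active means highest replicate inhibition of at least 40%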;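 further: plate controls were DMSO neutral control wells for no effect and unlabeled competitor peptide control wells for full effect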
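Test system: tagged CAL PDZ domain / Buffer or medium: sodium phosphate/NaCl buffer pH 7.4 with TCEP, IgG, Thesit / Reagent: TMR-labelled reporter peptide T*-PRC34 bound in PDZ groove / Compound dosing: single point, 20 µM / Schedule: 1 h incubation at room temperature before polarization reading / Technique: fluorescence polarization (mP) / Benchmarks: unlabelled peptide, DMSO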
Vif inh – blocks HIV Vif function | HEK293T cells, Vif self-association by quenched fluorescence, imaging, 24 h | inhibition, % at 7.49 µM | actives 0.35% (n = 340,000); in the data active means inhibition above about 50%, passing the limit was not always enough
N-glyco inh – blocks N-linked glycosylation in D54 reporter cells. actives 0.23% (n = 360,000). D54 ERlucT glycosylation luciferase reporter, 24 h; percent of 100 nM tunicamycin response. reporter increase, % at 12.5 µM. AID 588692;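 active means mean luciferase reporter signal, scaled so untreated is 0 and the glycosylation-blocking control 100, at or above a set limit in every replicate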;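 further: luciferase carries N-glycosylation sites so blocking glycosylation raises the light; 0% = median of neutral control wells and 100% = median of 100 nM tunicamycin wells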
CDK5 inh – inhibitors of human CDK5/p35 kinase; Recombinant CDK5/p35, ADP-Glo luminescence, 60 min; inhibition, % at 10 µM; actives 0.01% (n = 330,000); AID 488839;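 active means highest replicate inhibition of at least 50% and at least 75% of replicates reaching 50%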;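 further: plate controls were DMSO neutral control for no effect and GW8510 at 10 µM for full effect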
Target sequence (Q00535 whole entry, looked up): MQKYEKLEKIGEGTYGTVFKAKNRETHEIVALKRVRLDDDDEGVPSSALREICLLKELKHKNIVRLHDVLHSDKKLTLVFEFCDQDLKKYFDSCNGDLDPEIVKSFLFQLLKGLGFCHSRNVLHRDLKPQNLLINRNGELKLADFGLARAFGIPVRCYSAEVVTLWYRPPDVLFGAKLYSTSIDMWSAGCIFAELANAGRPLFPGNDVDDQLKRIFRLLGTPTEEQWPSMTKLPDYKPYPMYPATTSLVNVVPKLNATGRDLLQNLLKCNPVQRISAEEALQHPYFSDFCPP
Target sequence (Q15078 whole entry, looked up): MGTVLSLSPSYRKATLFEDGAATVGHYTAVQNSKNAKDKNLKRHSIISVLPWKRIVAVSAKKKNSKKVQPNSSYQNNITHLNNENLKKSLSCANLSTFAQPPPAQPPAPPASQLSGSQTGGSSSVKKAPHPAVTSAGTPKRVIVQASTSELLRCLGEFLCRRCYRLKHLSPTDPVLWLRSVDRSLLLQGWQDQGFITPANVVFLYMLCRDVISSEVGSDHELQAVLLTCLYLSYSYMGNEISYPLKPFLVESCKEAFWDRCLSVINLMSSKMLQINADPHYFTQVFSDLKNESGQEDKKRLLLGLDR
CAL PDZ FP-2 – CAL PDZ (human) peptide binding inhibition. Q9HD26. purified CAL PDZ, TMR-peptide fluorescence polarization, 1 h. actives 0.92% (n = 300,000). inhibition, % at 24.9 µM;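 active means mean inhibition of at least 30% with at least half of replicates also reaching 30%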;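 further: 0% = DMSO neutral control and 100% = excess unlabeled competitor peptide PRC23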
* = called active by the depositor; i = inactive; . = no result given; + = active, no number; ! = a repeat was not active. Compounds with a hit are over-represented: about 1.4% of the library has one in this group of screens.

SMILES	PvdQ acylase	CAL PDZ FP-1	Vif inh	N-glyco inh	CDK5 inh	CAL PDZ FP-2
CCOC(=O)c1c(C)[nH]c(C(=O)CN2C(=O)NC3(CCCC3)C2=O)c1C	0	-1	-2	0	1	-2
COc1ccccc1NC(=O)C(=O)N/N=C(\C)CC(=O)Nc1ccccc1C(F)(F)F	-13	0	0	-1	-1	44*
O=C(Nc1ccc(N2CCOCC2)c(Cl)c1)c1cc2ccccc2o1	-8	1	92*	-6	1	-1
Cc1cccc(C(=O)NNC(=O)c2ccc3ccccc3c2)c1	-16	0	-11	4	0	-8
CCOC(=O)N1CCN(C(=O)CN(C)S(=O)(=O)c2ccc(OCC)cc2)CC1	10	-3	-5	0	0	-1
N#CC(c1ccc(Cl)nn1)c1ccccc1Cl (stereo unspecified)	108*	0	11	1	-2	-2
O=C(O)C1CCN(c2nc(-c3ccccc3)nc3c2oc2ccccc23)CC1	-11	-1	-16	3	1	-4
CCOC(=O)c1c(NC(=O)c2cccs2)sc(CC)c1-c1cccs1	-11	-2	0	-4	-1	31*
O=[N+]([O-])/C(=C\Nc1ccccc1Cl)S(=O)(=O)c1ccccc1	-16	0	4	0	2	-1
NS(=O)(=O)c1ccc(CCNC(=O)COC(=O)c2ccc([N+](=O)[O-])o2)cc1	-10	1	-5	2	1	10
O=C(c1cc2ccccc2oc1=O)N(Cc1cccs1)Cc1cccs1	-15	-1	-9	-2	3	-9
O=C(c1cc(-c2ccccc2O)on1)N1CCCCCC1	4	-2	74*	-4	-1	9
O=C(Nc1cccc(-n2cnnn2)c1)c1ccc(OC(F)(F)F)cc1	-14	-2	0	7	0	98*
Cc1ccc(C(=O)O)cc1N1C(=O)c2cccc3c([N+](=O)[O-])ccc(c23)C1=O	1	0	16	7	-1	0
COc1cc(-c2noc(C)c2/C=C/c2ccc(N)cc2)cc(OC)c1OC	-10	0	15	43*	-3	.
CCS(=O)(=O)Nc1cc(OC)c(OC)cc1Cc1nccc2cc(OC)c(OC)cc12	-9	-1	0	2	-2	65*
CCOc1cc(N2CCOCC2)c(OCC)cc1NC(=O)C1CCCC1	-12	-3	3	4	1	-1
CCCCOc1cccc2c(=O)n(CC(=O)Nc3ccc4c(c3)OCCO4)ccc12	.	.	73*	1	.	.
COc1ccc(CCNC(=O)CNCC(c2ccccc2)N(C)C)cc1OC (stereo unspecified)	-15	1	10	-3	0	-3
CC(=O)Nc1cc(-c2ccc(F)cc2)cn2c(-c3ccc(S(C)(=O)=O)cc3)cnc12	.	.	12	-1	.	.
O=C(Nc1ccccc1N1CCOCC1)c1cc2ccccc2o1	12	-3	-6	6	-1	-5
CC(C)(C)N1CC(C(=O)Nc2ccc(C(N)=O)cc2)CC1=O (stereo unspecified)	.	.	13	2	.	.
CC(C)CC(CO)NS(=O)(=O)c1cccc(Cl)c1F (stereo unspecified)	-2	0	-5	2	1	-3
Cc1ccccc1C(=O)Nc1c(C(=O)N2CCCC2)cnn1-c1ccccc1	-15	-2	.	1	-1	-4
Nc1nonc1-n1nnc(C(=O)N/N=C/c2ccccn2)c1-c1ccccc1	5	-2	-6	1	-1	4
SMILES	PvdQ acylase	CAL PDZ FP-1	Vif inh	N-glyco inh	CDK5 inh	CAL PDZ FP-2
CCN(CC)S(=O)(=O)c1ccc(C)c(NS(=O)(=O)c2cc(/C=C/C(=O)O)cc(OC)c2OC)c1	-12	-2	5	2	-1	26
COC(=O)c1ccc(C2=NOC(C)(c3sc(-c4ccccc4)nc3C)C2)cc1 (stereo unspecified)	-13	0	-2	2	0	45*
O=C(Nc1cccc(C(=O)O)c1)/C(=C\c1ccc2c(c1)OCO2)NC(=O)c1ccco1	-3	0	-15	1	0	.
Cc1csc(SCC(=O)Nc2ccc3[nH]c(=O)[nH]c3c2)n1	-20	0	15	2	1	106*
CCOC1=C2CN(S(=O)(=O)c3ccc(C)cc3)[C@H](c3ccccc3)C[C@H]2[C@H]2C(=O)N(c3ccccc3)C(=O)[C@H]2C1	.	.	28	-4	.	.
N#Cc1c(N)n(CCc2ccc(F)cc2)c2nc3ccccc3nc12	-21	-1	-7	58*	-1	-4
CCc1c(C)c(C#N)c2nc3ccccc3n2c1NCC1CCCO1 (stereo unspecified)	-14	0	-9	0	1	31*
COc1ccc(S(=O)(=O)NCCc2ccncc2)cc1	-18	-1	-4	1	0	63*
CCCCC(=O)Nc1nn(CC(C)C)c2nc3ccccc3cc12	-9	1	-16	1	3	30*
O=C(Nc1ccc(N2CCOCC2)cc1)c1csc([C@H]2C[C@H](O)[C@@H](CO)O2)n1	.	.	7	-1	.	.
c1ccc(C(c2ccccc2)N2CCN(Cc3nc(-c4cnccn4)no3)CC2)cc1	-12	-1	-6	-1	0	-8
COc1ccc2c(c1)[C@H]1[C@H](CO2)[C@H](c2ccccc2)[C@]2(C)C(=O)Nc3ccc(Cl)cc3C(=O)N12	-10	-1	-4	40*	0	-1
Cc1cc(C)nc(N(C#N)Cc2cccc([N+](=O)[O-])c2)n1	36*	-1	-4	-1	-2	46*
O=C(/C=C/c1ccc([N+](=O)[O-])s1)N1CCCCC1	0	0	7	39*	0	-7
CCOc1ccc(NC(=O)CSc2nnnn2-c2ccc(C(N)=O)cc2)cc1	-19	.	9	0	2	66*
Cc1ccc2cc(C(c3nnnn3Cc3ccccc3)N3CCc4ccccc43)c(=O)[nH]c2c1C (stereo unspecified)	-14	0	-2	-1	2	81*
COc1ccc(CCNC(=O)[C@@H](NC(N)=O)C(C)C)cc1	3	-3	51*	0	1	-2
CCN(c1ccccc1)S(=O)(=O)c1ccc(C(=O)Nc2ccc(C)cn2)cc1	-2	-1	-13	-5	1	4
CN(C)Cc1c(C(=O)N/N=C/c2ccc(OCc3c(F)cccc3Cl)cc2)nnn1-c1nonc1N	-9	2	-3	-4	-1	77*
CCOc1ccc(Nc2nc(N(C)c3ccccc3)nc(N)c2[N+](=O)[O-])cc1	-7	2	-1	36*	1	5
O=C1/C(=C/c2cccs2)SC(=S)N1c1cccc(O)c1	7	-2	7	0	1	-5
Cc1ccc(C(=O)Nc2ncc(C)s2)o1	-12	-3	-5	-5	-2	.
CCOc1ccc(CN2CCN(Cc3cccn3-c3cccnc3)CC2CCO)cc1 (stereo unspecified)	-13	-1	4	-3	0	78*
COc1cc(C(=O)NC(=S)Nc2ccc(Cl)c(C(=O)O)c2)cc(OC)c1OC	-18	.	-1	3	0	40*

Source: PubChem
